Published values of several laboratories.
Protocols differ between the studies behind these lines.
NT5E: 5'-nucleotidase (NT5E, Homo sapiens, UniProt P21589)

NC/C(=C\F)COc1cccc(Cn2c(=S)[nH]c(=O)c3[nH]cnc32)c1 has a remaining activity of 81.1% (Lactoperoxidase (LPO, Bos taurus, UniProt P80025); enzyme activity, inhibitor; 2.5 µM).
With CC(=O)ON=C1C=CC(=C(C#N)c2ccccc2)C=C1 the activity vs control was 87% (Dual specificity tyrosine-phosphorylation-regulated kinase 1A (Dyrk1a, Rattus norvegicus, UniProt Q63470); enzyme activity, inhibitor, ADP detection; 2 µM).
With Cc1cc(-c2ccccc2)c(C#N)c(SCC(=O)Nc2nccs2)n1 the inhibition was 91% (NT5E; enzyme activity, inhibitor, HPLC; 10 µM).
The remaining signal of C1=C/COCc2cc(ccc2OCCN2CCCC2)Nc2nccc(n2)-c2cccc(c2)COC/1 is reported as 60% (Cyclin-dependent kinase 13 (CDK13, Homo sapiens, UniProt Q14004); cell-free assay; 0.1 µM).
The remaining binding of COc1ccc2oc(-c3ccc4nc(N)oc4c3)c/c(=N\c3ccccc3NC(=O)CCN)c2c1 is reported as 103% (Platelet-derived growth factor receptor alpha (PDGFRA, Homo sapiens, UniProt P16234); binding; 1 µM).
With O=C(NS(=O)(=O)c1ccc(C(F)(F)F)cc1)c1cc2ccccc2n1Cc1ccc(Br)c2ccccc12 the inhibition was 17.2% (Xanthine dehydrogenase/oxidase (XDH, Bos taurus, UniProt P80457); enzyme activity, inhibitor, absorbance; 10 µM).
N#Cc1c(C(F)(F)F)cc(-c2ccccc2)nc1SCC(=O)Nc1cccnc1 gave an inhibition of 40% (NT5E; enzyme activity, inhibitor; 10 µM).
The remaining binding of CCCCC(=O)Nc1ccc(-c2ccc3ncn(CCC)c(=O)c3c2)cn1 is reported as 53% (Phosphatidylinositol 4-kinase beta (PI4KB, Homo sapiens, UniProt Q9UBF8); binding, competition with immobilised ligand; 0.5 µM).
